Source: ChEMBL document CHEMBL1155099, “Natural products in parallel synthesis: triazole libraries of nonactic acid” (2008)
Active and inactive are the calls of the source.

Assays:
Type in all cases: functional, organism-based
Bacillus subtilis = test: Antibacterial activity against Bacillus subtilis at 1 mM by almar blue dye reduction assay
In short: (§1)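 Single-point primary screen at 1 mM using Alamar Blue dye reduction as the growth read-out.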

Escherichia coli = test: Antibacterial activity against Escherichia coli at 1 mM by almar blue dye reduction assay; in short: as §1
Saccharomyces cerevisiae = test: Antifungal activity against Saccharomyces cerevisiae at 1 mM by almar blue dye reduction assay; in short: as §1
Candida albicans = test: Antifungal activity against Candida albicans at 1 mM by almar blue dye reduction assay; in short: as §1
Cryptococcus neoformans = test: Antifungal activity against Cryptococcus neoformans at 1 mM by almar blue dye reduction assay; in short: as §1
Pseudomonas aeruginosa = test: Antibacterial activity against Pseudomonas aeruginosa at 1 mM by almar blue dye reduction assay; in short: as §1
Staphylococcus aureus = test: Antibacterial activity against Staphylococcus aureus at 1 mM by almar blue dye reduction assay; in short: as §1
Bacillus cereus = test: Antibacterial activity against Bacillus cereus at 1 mM by almar blue dye reduction assay; in short: as §1
Bacillus anthracis = test: Antibacterial activity against Bacillus anthracis at 1mM by almar blue dye reduction assay

Measured: Activity

C[C@H](C[C@@H]1CC[C@H]([C@@H](C)C(=O)N2CCN(CC3CCCO3)CC2)O1)n1cc(C#CC2=CCCCC2)nn1 (stereo partly specified)
inactive: all assays above

COc1cccc(OCC#Cc2cn([C@H](C)C[C@@H]3CC[C@H]([C@@H](C)C(=O)N4CCCC4)O3)nn2)c1OC
inactive: all assays above

CCN(CC)C(=O)[C@H](C)[C@H]1CC[C@@H](C[C@@H](C)n2cc(C#CCOc3ccc(OC)cc3)nn2)O1
inactive: all assays above

COCCNCC#Cc1cn([C@H](C)C[C@@H]2CC[C@H]([C@@H](C)C(=O)N3CCCC3)O2)nn1
inactive: all assays above

CCC(=O)OCC#Cc1cn([C@H](C)CC2CCC([C@@H](C)C(=O)N3CCCC3)O2)nn1 (single isomer, unassigned)
inactive: all assays above

CCCCCC#Cc1cn([C@H](C)C[C@@H]2CC[C@H]([C@@H](C)C(=O)N3CCN(CC4CCCO4)CC3)O2)nn1 (stereo partly specified)
inactive: all assays above

C[C@H](C[C@@H]1CC[C@H]([C@@H](C)C(=O)N2CCN(CC3CCCO3)CC2)O1)n1cc(C#CCN2CCN(c3ccccc3)CC2)nn1 (stereo partly specified)
inactive: all assays above

CCN(CC)C(=O)[C@H](C)[C@H]1CC[C@@H](C[C@@H](C)n2cc(C#CCC(C)C)nn2)O1
inactive: all assays above

C[C@H](C[C@@H]1CC[C@H]([C@@H](C)C(=O)N(C)Cc2ccccc2)O1)n1cc(C#CCN(C)C)nn1
inactive: all assays above

Cc1cccc(NC(=O)NCC#Cc2cn([C@H](C)CC3CCC([C@@H](C)C(=O)N4CCCC4)O3)nn2)c1 (single isomer, unassigned)
inactive: all assays above

COc1ccc(C#Cc2cn([C@H](C)C[C@@H]3CC[C@H]([C@@H](C)C(=O)NC(C)C)O3)nn2)cc1
inactive: all assays above

Cc1cccc(NC(=O)OCC#Cc2cn([C@H](C)CC3CCC([C@@H](C)C(=O)NC(C)C)O3)nn2)c1 (single isomer, unassigned)
inactive: all assays above

COCC#Cc1cn([C@H](C)C[C@@H]2CC[C@H]([C@@H](C)C(=O)N(C)Cc3ccccc3)O2)nn1
inactive: all assays above

CCCCCC#Cc1cn([C@H](C)C[C@@H]2CC[C@H]([C@@H](C)C(=O)N3CCCC3)O2)nn1
inactive: all assays above

COc1ccc(C#Cc2cn([C@H](C)C[C@@H]3CC[C@H]([C@@H](C)C(=O)N(C)Cc4ccccc4)O3)nn2)cc1
inactive: all assays above

CCN(CC)C(=O)[C@H](C)[C@H]1CC[C@@H](C[C@@H](C)n2cc(C#Cc3ccccc3)nn2)O1
inactive: all assays above

CCN(CC)C(=O)[C@H](C)[C@H]1CC[C@@H](C[C@@H](C)n2cc(C#CCOc3ccccc3)nn2)O1
inactive: all assays above

CCCNC(=O)NCC#Cc1cn([C@H](C)CC2CCC([C@@H](C)C(=O)N3CCCC3)O2)nn1 (single isomer, unassigned)
inactive: all assays above

CCOC(=O)C#Cc1cn([C@H](C)CC2CCC([C@@H](C)C(=O)N3CCCC3)O2)nn1 (single isomer, unassigned)
inactive: all assays above

COc1ccc(OCC#Cc2cn([C@H](C)C[C@@H]3CC[C@H]([C@@H](C)C(=O)NC(C)C)O3)nn2)cc1
inactive: all assays above

CC(C)NC(=O)[C@H](C)[C@H]1CC[C@@H](C[C@@H](C)n2cc(C#CCOc3ccc(C(F)(F)F)cc3)nn2)O1
inactive: all assays above

COc1ccc(C#Cc2cn([C@H](C)C[C@@H]3CC[C@H]([C@@H](C)C(=O)N4CCCC4)O3)nn2)cc1
inactive: all assays above

C[C@H](C[C@@H]1CC[C@H]([C@@H](C)C(=O)N2CCCC2)O1)n1cc(C#Cc2ccccc2)nn1
not listed: Saccharomyces cerevisiae
inactive: all other assays above
